# Assay results from ChEMBL document CHEMBL2390829, “N-alkylated 2,3,3-trimethylindolenines and 2-methylbenzothiazoles. Potential lead compounds in the fight against Saccharomyces cerevisiae infections” (Eur J Med Chem, 2013).
# Experiments:
# [1] = system: Candida albicans; test: Antifungal activity against Candida albicans SC5314 after 24 hrs; type: functional; conditions: SC5314, 24 h
# Procedure, shortened: (§1)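 C. albicans SC5314 or S. cerevisiae BY4741a (S288C derivative) grown 12 h at 30 °C, 200 rpm in YPD. 3×10^4 cells seeded per well of a 96-well plate with 1:2 serial dilutions of compound (stocks in 20% v/v DMSO and medium). DMSO and medium served as controls. Growth was scored visually after 24 h at 30 °C. MIC was taken as the well before first growth. Run twice.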
# [2] = system: Saccharomyces cerevisiae; test: Antifungal activity against Saccharomyces cerevisiae BY4741a after 24 hrs; type: functional; procedure, shortened: as §1
# [3] = Lipophilicity, log P of the compound; type: physicochemical; conditions: octanol/water
# [4] = system: Schizosaccharomyces pombe; test: Antifungal activity against Schizosaccharomyces pombe after 24 hrs; type: functional
# Procedure, shortened: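 S. pombe NJ2 h⁻ (ura4-D18 leu1-32 ade6-M210 his7-366) precultured 12 h at 30 °C, 200 rpm in yeast extract broth (YE). 3×10^4 cells were exposed in 96-well plates to 1:2 serial dilutions of compound (stocks in 20% v/v DMSO and medium), with DMSO and medium controls. Growth was read visually at 24 h, 30 °C. MIC was the well preceding first visible growth. Duplicate experiments.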
MIC [1] [µg/mL],MIC [2] [µg/mL],logP ([3]; read-out: logP),MIC [4] [µg/mL],logP [3],SMILES
1000,250,-0.199,250,–,CCC[n+]1c(C)sc2ccccc21.[I-]
0.49,0.49,–,0.49,–,C[C@@H]1[C@H](O)[C@@H](C)/C=C/C=C/C=C/C=C/C=C/C=C/C=C/[C@H](O[C@@H]2O[C@H](C)[C@@H](O)[C@H](N)[C@@H]2O)C[C@@H]2O[C@](O)(C[C@@H](O)C[C@@H](O)[C@H](O)CC[C@@H](O)C[C@@H](O)CC(=O)O[C@H]1C)C[C@H](O)[C@H]2C(=O)O [AMPHOTERICIN B]
500,1000,3.29,250,–,CC1=Nc2ccccc2C1(C)C
1000,500,-1.08,500,–,Cc1sc2ccccc2[n+]1C.[I-]
500,15.6,3.78,15.6,–,CCCCCCCCCC[N+]1=C(C)C(C)(C)c2ccccc21.[I-]
1000,62.5,2.77,62.5,–,CCCCCCCC[N+]1=C(C)C(C)(C)c2ccccc21.[I-]
1000,62.5,1.37,250,–,CCCCCC[n+]1c(C)sc2ccccc21.[Br-]
1000,1000,–,1000,-4.114,CC1=[N+](CCCCS(=O)(=O)[O-])c2ccccc2C1(C)C
1000,31.3,3.27,31.3,–,CCCCCCCCC[N+]1=C(C)C(C)(C)c2ccccc21.[I-]
500,7.8,2.89,31.3,–,CCCCCCCCC[n+]1c(C)sc2ccccc21.[Br-]
1000,250,0.36,250,–,CCCC[n+]1c(C)sc2ccccc21.[Br-]
1000,125,2.26,62.5,–,CCCCCCC[N+]1=C(C)C(C)(C)c2ccccc21.[I-]
250,3.9,3.39,7.8,–,CCCCCCCCCC[n+]1c(C)sc2ccccc21.[Br-]
1000,62.5,1.25,250,–,CCCCC[n+]1c(C)sc2ccccc21.[Br-]
1000,1000,–,1000,-4.33,CC1=[N+](CCCS(=O)(=O)[O-])c2ccccc2C1(C)C
1000,500,-0.701,250,–,CC[n+]1c(C)sc2ccccc21.[I-]
1000,250,1.25,125,–,CCCCC[N+]1=C(C)C(C)(C)c2ccccc21.[I-]
1000,1000,–,1000,-4.576,Cc1sc2ccccc2[n+]1CCCS(=O)(=O)[O-]
1000,250,0.188,250,–,CCC[N+]1=C(C)C(C)(C)c2ccccc21.[I-]
1000,500,-0.691,500,–,CC1=[N+](C)c2ccccc2C1(C)C.[I-]
1000,1000,0.904,1000,–,CC1=[N+](Cc2ccccc2)c2ccccc2C1(C)C.[Br-]
1000,500,-0.315,500,–,CC[N+]1=C(C)C(C)(C)c2ccccc21.[I-]
1000,31.3,1.88,125,–,CCCCCCC[n+]1c(C)sc2ccccc21.[Br-]
1000,1000,–,31.2,–,c1ccc2[nH]c(-c3cscn3)nc2c1 [THIABENDAZOLE]
1000,1000,0.517,1000,–,Cc1sc2ccccc2[n+]1Cc1ccccc1.[Br-]
1000,1000,2.08,250,–,Cc1nc2ccccc2s1
1000,250,0.747,250,–,CCCC[N+]1=C(C)C(C)(C)c2ccccc21.[I-]
1000,1000,–,1000,-4.411,Cc1sc2ccccc2[n+]1CCCCS(=O)(=O)[O-]
1000,15.6,2.38,62.5,–,CCCCCCCC[n+]1c(C)sc2ccccc21.[Br-]
1000,125,1.76,125,–,CCCCCC[N+]1=C(C)C(C)(C)c2ccccc21.[I-]
